Among the data in ChEMBL document CHEMBL3045462, “Synthesis and fungicidal activity of novel 4,4'-bis(2' '-aryl-5' '-methyl/unsubstituted-4' '-oxo-thiazolidin-3' '-yl) bibenzyl” (2003) are inhibition of growth values, retold here.

What all share (format): functional
Conditions in all cases: read-out: GI

The subject of test [1] is Penicillium citrinum. Briefly: Growth inhibition of Penicillium citrinum at 1000 ppm after 96 hr by poisoned food technique. In outline: (§1)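 Poisoned food technique in vitro: test compound mixed into Czapek's agar at 1000, 100 or 10 ppm, then Fusarium oxysporum or Penicillium citrinum grown on the medium. Growth inhibition was scored following previously described methods.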

Test [2] has as its system Penicillium citrinum. Briefly: Growth inhibition of Penicillium citrinum at 100 ppm after 96 hr by poisoned food technique. In outline: as §1
The subject of test [3] is Fusarium oxysporum. Briefly: Growth inhibition of Fusarium oxysporum at 10 ppm after 96 hr by poisoned food technique. In outline: as §1
For test [4], the system named is Fusarium oxysporum. Briefly: Growth inhibition of Fusarium oxysporum at 1000 ppm after 96 hr by poisoned food technique. In short, it runs like this:
as §1

Test [5] concerns Fusarium oxysporum. Briefly: Growth inhibition of Fusarium oxysporum at 100 ppm after 96 hr by poisoned food technique. In short, it runs like this: as §1
The subject of test [6] is Penicillium citrinum. Briefly: Growth inhibition of Penicillium citrinum at 10 ppm after 96 hr by poisoned food technique. In outline:
as §1

Take `C(=N\c1ccc(CCc2ccc(/N=C/c3ccccc3)cc2)cc1)/c1ccccc1`: the inhibition of growth at 1000 ppm in the test on Penicillium citrinum [1] was determined as 56%; with Fusarium oxysporum [4], 50%. In addition, the inhibition of growth at 100 ppm with Penicillium citrinum [2] was 20%; with Fusarium oxysporum [5], 24%. Further, the values for the inhibition of growth at 10 ppm with Fusarium oxysporum [3] and in the test on Penicillium citrinum [6] were 9% and 13%, respectively.
On to `COc1ccc(/C=N/c2ccc(CCc3ccc(/N=C/c4ccc(OC)cc4)cc3)cc2)cc1`, for which the inhibition of growth at 1000 ppm in the test with Penicillium citrinum [1] was determined as 58%; in the test on Fusarium oxysporum [4], 46%. The values for the inhibition of growth at 100 ppm with Penicillium citrinum [2] and with Fusarium oxysporum [5] were 44% and 36%, respectively. The results for the inhibition of growth at 10 ppm with Fusarium oxysporum [3] and in the test with Penicillium citrinum [6] were 29% and 21%, respectively.
Consider `Clc1ccc(/C=N/c2ccc(CCc3ccc(/N=C/c4ccc(Cl)cc4)cc3)cc2)cc1`, for which the inhibition of growth at 1000 ppm came out at 88% in the test with Penicillium citrinum [1] and 83% with Fusarium oxysporum [4]. For the same molecule, the figures for the inhibition of growth at 100 ppm with Penicillium citrinum [2] and in the test with Fusarium oxysporum [5] were 30% and 47%, respectively. The figures for the inhibition of growth at 10 ppm with Fusarium oxysporum [3] and with Penicillium citrinum [6] were 20% and 15%, respectively.
With `COc1ccc(/C=N/c2ccc(CCc3ccc(/N=C/c4ccc(OC)c(OC)c4)cc3)cc2)cc1OC`, the results for the inhibition of growth at 1000 ppm in the test with Penicillium citrinum [1] and with Fusarium oxysporum [4] were 42% and 55%, respectively. In addition, the inhibition of growth at 100 ppm in the test with Penicillium citrinum [2] came out at 27%; with Fusarium oxysporum [5], 43%. Moreover, the inhibition of growth at 10 ppm in the test on Fusarium oxysporum [3] amounted to 31%; in the test with Penicillium citrinum [6], 19%.
Turning to `Oc1ccccc1/C=N/c1ccc(CCc2ccc(/N=C/c3ccccc3O)cc2)cc1`, the inhibition of growth at 1000 ppm in the test on Penicillium citrinum [1] turned out to be 50%; in the test with Fusarium oxysporum [4], 62%. Further, the inhibition of growth at 100 ppm stood at 33% with Penicillium citrinum [2] and 53% in the test on Fusarium oxysporum [5]. Further, the results for the inhibition of growth at 10 ppm in the test with Fusarium oxysporum [3] and with Penicillium citrinum [6] were 25% and 23%, respectively.
Turning to `COc1cc(/C=N/c2ccc(CCc3ccc(/N=C/c4ccc(O)c(OC)c4)cc3)cc2)ccc1O`, the figures for the inhibition of growth at 1000 ppm in the test with Penicillium citrinum [1] and with Fusarium oxysporum [4] were 57% and 51%, respectively. Besides, the inhibition of growth at 100 ppm came to 45% with Penicillium citrinum [2] and 47% in the test with Fusarium oxysporum [5]. In addition, the inhibition of growth at 10 ppm is 48% in the test on Fusarium oxysporum [3] and 37% with Penicillium citrinum [6].
In the case of `O=C1CS[C@@H](c2ccccc2)N1c1ccc(CCc2ccc(N3C(=O)CS[C@H]3c3ccccc3)cc2)cc1`, the inhibition of growth at 1000 ppm in the test on Penicillium citrinum [1] was 51%; in the test with Fusarium oxysporum [4], 55%. Further, the figures for the inhibition of growth at 100 ppm in the test on Penicillium citrinum [2] and in the test on Fusarium oxysporum [5] were 20% and 30%, respectively. Further, the inhibition of growth at 10 ppm with Fusarium oxysporum [3] came to 12%; in the test with Penicillium citrinum [6] it was 10%.
For the molecule `COc1ccc([C@@H]2SCC(=O)N2c2ccc(CCc3ccc(N4C(=O)CS[C@H]4c4ccc(OC)cc4)cc3)cc2)cc1`, the values for the inhibition of growth at 1000 ppm in the test with Penicillium citrinum [1] and in the test with Fusarium oxysporum [4] were 46% and 61%, respectively. The inhibition of growth at 100 ppm was determined as 32% in the test with Penicillium citrinum [2] and 50% in the test with Fusarium oxysporum [5]. Also, the figures for the inhibition of growth at 10 ppm in the test with Fusarium oxysporum [3] and in the test on Penicillium citrinum [6] were 24% and 17%, respectively.
Turning to `O=C1CS[C@@H](c2ccc(Cl)cc2)N1c1ccc(CCc2ccc(N3C(=O)CS[C@H]3c3ccc(Cl)cc3)cc2)cc1`, the values for the inhibition of growth at 1000 ppm in the test on Penicillium citrinum [1] and in the test with Fusarium oxysporum [4] were 87% and 82%, respectively. Moreover, the inhibition of growth at 100 ppm was 33% with Penicillium citrinum [2] and 43% in the test with Fusarium oxysporum [5]. In addition, the inhibition of growth at 10 ppm with Fusarium oxysporum [3] is 15%; with Penicillium citrinum [6], 8%.
With `COc1ccc([C@@H]2SCC(=O)N2c2ccc(CCc3ccc(N4C(=O)CS[C@H]4c4ccc(OC)c(OC)c4)cc3)cc2)cc1OC`, the inhibition of growth at 1000 ppm in the test with Penicillium citrinum [1] came to 67%; in the test with Fusarium oxysporum [4], 38%. Moreover, the inhibition of growth at 100 ppm came to 50% with Penicillium citrinum [2] and 26% with Fusarium oxysporum [5]. For the same molecule, the inhibition of growth at 10 ppm was 24% in the test with Fusarium oxysporum [3] and 26% in the test on Penicillium citrinum [6].
Consider `O=C1CS[C@@H](c2ccccc2O)N1c1ccc(CCc2ccc(N3C(=O)CS[C@H]3c3ccccc3O)cc2)cc1`, for which the inhibition of growth at 1000 ppm came out at 67% in the test on Penicillium citrinum [1] and 61% with Fusarium oxysporum [4]. Also, the inhibition of growth at 100 ppm was found to be 40% in the test on Penicillium citrinum [2] and 50% in the test on Fusarium oxysporum [5]. Moreover, the inhibition of growth at 10 ppm worked out at 39% in the test with Fusarium oxysporum [3] and 25% in the test on Penicillium citrinum [6].
As to `COc1cc([C@@H]2SCC(=O)N2c2ccc(CCc3ccc(N4C(=O)CS[C@H]4c4ccc(O)c(OC)c4)cc3)cc2)ccc1O`, the results for the inhibition of growth at 1000 ppm in the test with Penicillium citrinum [1] and in the test on Fusarium oxysporum [4] were 73% and 78%, respectively. In addition, the inhibition of growth at 100 ppm was 56% in the test on Penicillium citrinum [2] and 65% in the test with Fusarium oxysporum [5]. The inhibition of growth at 10 ppm is 40% in the test with Fusarium oxysporum [3] and 38% in the test on Penicillium citrinum [6].
In the case of `C[C@@H]1S[C@@H](c2ccccc2)N(c2ccc(CCc3ccc(N4C(=O)[C@H](C)S[C@H]4c4ccccc4)cc3)cc2)C1=O`, the inhibition of growth at 1000 ppm in the test with Penicillium citrinum [1] and in the test with Fusarium oxysporum [4] was 100% each time. The inhibition of growth at 100 ppm with Penicillium citrinum [2] amounted to 79%; with Fusarium oxysporum [5], 81%. Moreover, the inhibition of growth at 10 ppm is 59% in the test on Fusarium oxysporum [3] and 53% in the test with Penicillium citrinum [6].
On to `COc1ccc([C@@H]2S[C@@H](C)C(=O)N2c2ccc(CCc3ccc(N4C(=O)[C@H](C)S[C@H]4c4ccc(OC)cc4)cc3)cc2)cc1`, for which the inhibition of growth at 1000 ppm with Penicillium citrinum [1] was found to be 88%; in the test on Fusarium oxysporum [4], 85%. Also, the inhibition of growth at 100 ppm in the test on Penicillium citrinum [2] turned out to be 69%; in the test with Fusarium oxysporum [5], 62%. Besides, the inhibition of growth at 10 ppm in the test on Fusarium oxysporum [3] was 41%; in the test with Penicillium citrinum [6], 45%.
Take `C[C@@H]1S[C@@H](c2ccc(Cl)cc2)N(c2ccc(CCc3ccc(N4C(=O)[C@H](C)S[C@H]4c4ccc(Cl)cc4)cc3)cc2)C1=O`: the inhibition of growth at 1000 ppm in the test on Penicillium citrinum [1] turned out to be 68%; in the test on Fusarium oxysporum [4], 75%. Further, the inhibition of growth at 100 ppm turned out to be 42% in the test with Penicillium citrinum [2] and 65% in the test on Fusarium oxysporum [5]. For the same molecule, the inhibition of growth at 10 ppm with Fusarium oxysporum [3] amounted to 40%; with Penicillium citrinum [6], 30%.
Regarding `COc1ccc([C@@H]2S[C@@H](C)C(=O)N2c2ccc(CCc3ccc(N4C(=O)[C@H](C)S[C@H]4c4ccc(OC)c(OC)c4)cc3)cc2)cc1OC`, the inhibition of growth at 1000 ppm in the test with Penicillium citrinum [1] amounted to 63%; in the test with Fusarium oxysporum [4] it was 71%. For the same molecule, the inhibition of growth at 100 ppm in the test on Penicillium citrinum [2] came out at 55%; in the test on Fusarium oxysporum [5] it was 58%. The inhibition of growth at 10 ppm amounted to 51% with Fusarium oxysporum [3] and 46% in the test with Penicillium citrinum [6].
Take `C[C@@H]1S[C@@H](c2ccccc2O)N(c2ccc(CCc3ccc(N4C(=O)[C@H](C)S[C@H]4c4ccccc4O)cc3)cc2)C1=O`: the inhibition of growth at 1000 ppm was 78% in the test with Penicillium citrinum [1] and 88% in the test with Fusarium oxysporum [4]. The inhibition of growth at 100 ppm in the test on Penicillium citrinum [2] is 65%; in the test on Fusarium oxysporum [5] it was 71%. For the same molecule, the inhibition of growth at 10 ppm was 30% in the test on Fusarium oxysporum [3] and 37% with Penicillium citrinum [6].
Regarding `COc1cc([C@@H]2S[C@@H](C)C(=O)N2c2ccc(CCc3ccc(N4C(=O)[C@H](C)S[C@H]4c4ccc(O)c(OC)c4)cc3)cc2)ccc1O`, the inhibition of growth at 1000 ppm worked out at 87% in the test on Penicillium citrinum [1] and 91% with Fusarium oxysporum [4]. The inhibition of growth at 100 ppm was 58% in the test with Penicillium citrinum [2] and 85% in the test with Fusarium oxysporum [5]. Besides, the inhibition of growth at 10 ppm with Fusarium oxysporum [3] was found to be 76%; in the test with Penicillium citrinum [6], 45%.
